Measurements from different studies.
Lines come from different studies, so protocols differ.
Target: Serine/threonine-protein kinase mTOR (MTOR, Homo sapiens, UniProt P42345)

SMILES | observed | mode | method | tested at | measurement | value
Cc1ccc(NC(=O)c2ccc(C)c(C(F)(F)F)c2)cc1C#Cc1nn(C2CCC(O)CC2)c2ncnc(N)c12 (centres unmarked) | cell-free assay | inhibitor | – | 10 µM | remaining signal | 101%
Cc1ccc(C(=O)NCc2ccsc2)cc1C#Cc1cn(C(C)C)c2ncnc(N)c12 | enzyme activity | inhibitor | – | 1 µM | activity vs control | 105%
CNC(=O)Nc1ccc2c(c1)[C@@]1(CC2)OC(=O)N(CC(=O)N(Cc2ccc(F)cc2)[C@@H](C)C(F)(F)F)C1=O | cell-free assay | – | competition with immobilised ligand | 1 µM | remaining binding | 100%
CC(C)c1ccc(NC(=O)c2cccs2)c(-c2nc3ccccc3[nH]c2=O)c1 | enzyme activity | inhibitor | – | 1 µM | activity vs control | 85%
O=C(CSc1nc2nccnc2c(=O)n1CCc1ccccc1)Nc1ccccc1 | enzyme activity | inhibitor | – | 10 µM | inhibition | 31%
CN([C@@H]1CCc2c(CC(=O)O)c3ccccc3n2C1)S(=O)(=O)c1ccc(F)cc1 | cell-free assay | – | competition with immobilised ligand | 1 µM | remaining binding | 100%
Cc1cc(NC(=O)c2cccc3cc(-c4cccc5[nH]nc(N)c45)ccc23)ccc1F | enzyme activity | inhibitor | – | 0.1 µM | activity vs control | 92%
COc1ccc2c(c1)O[C@@H](c1ccc(OC)c(OC)c1)C[C@H]2NC(=O)C1(c2ccc3c(c2)OC(F)(F)O3)CC1 | cell-free assay | – | competition with immobilised ligand | 1 µM | remaining binding | 100%
CNCc1ccc(-c2cc(-c3nc(-c4ccc(S(=O)(=O)C(C)C)cc4)cnc3N)on2)cc1 | enzyme activity | inhibitor | – | 2 µM | inhibition | 37%
N[C@@H]1CCN(c2nccc(-c3cnn4ncccc34)n2)C1 | binding | – | – | 1 µM | remaining binding | 99%
CCCS(=O)(=O)Nc1ccc(F)c(C(=O)c2c[nH]c3ncc(-c4ccc(Cl)cc4)cc23)c1F | enzyme activity | inhibitor | – | 1 µM | inhibition | < 10%
COc1cc2ncnc(Nc3ccc(Oc4ccccc4)cc3C)c2cc1OC | enzyme activity | inhibitor | – | 1 µM | inhibition | 1%
C[C@@H](c1cccc(C#N)c1)n1cc(Cl)cc(C(N)=O)c1=N | cell-free assay | – | competition with immobilised ligand | 1 µM | remaining binding | 96%
O=C(CSc1nc2nccnc2c(=O)n1CCc1ccccc1)Nc1nccs1 | enzyme activity | inhibitor | – | 10 µM | inhibition | 4%
CC(C)(C)c1nc(-c2cccc(NS(=O)(=O)c3c(F)cccc3F)c2F)c(-c2ccnc(N)n2)s1 | enzyme activity | inhibitor | radiometric | 1 µM | remaining activity | 99%
CCCCN(CCCC)C(=O)CN1C[C@@H](c2cc(OC)c3c(c2)OCO3)[C@H](C(=O)O)[C@H]1CC(C)(C)CCC | cell-free assay | – | competition with immobilised ligand | 1 µM | remaining binding | 100%
CCN(CC)c1ccc(C2=NNC(=O)CC2C)cc1[N+](=O)[O-] (centres unmarked) | enzyme activity | inhibitor | – | 10 µM | remaining activity | 110%
